Paper PMC6261781 (Cell chemical biology, 2018)
Where a name gives a salt, the structure may show the parent alone.

Assays:
HIV-1^WT = experiment: Anti-HIV-1 MTT assay; type: cell-based; details: read-out: Anti-HIV-1 IC50 against HIV-1^WT, MT-4 cells, mean ± 1 S.D.
in vitro = type: cell-based, human; details: human
MT-4 cells = experiment: in vitro; type: cell-based, human; details: for S.I. with (CC50/IC50^WT): CC50 in MT-4 / IC50 against HIV-1^WT
HBV = details: ref Takamatsu et al., 2015; cited from earlier work
HIV-1 = details: ref Takamatsu et al., 2015; cited from earlier work
HIV-1EFdA^R = experiment: p24 assay using MT-4 cells; type: cell-based; details: for Activity against HIV-1EFdA^R (in words) / Fold change of IC50 against HIV-1EFdA^R compared with HIV-1^WT: p24 assay, MT-4 cells; for Activity against HIV-1EFdA^R (in words): concentrations up to 1 μM; for IC50: Human immunodeficiency virus 1, MT4, read-out: IC50 against HIV-1EFdA^R
Procedure, shortened: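 MT-4 cells (RPMI 1640, 10% FCS, 37°C, 5% CO2) infected with a recombinant HIV-1NL4-3-based clone and cultured 5 days with test compound. Supernatant p24 was measured by chemiluminescent enzyme immunoassay, and signal (cps) was converted to ng/ml against a 2-fold serial-dilution p24 standard curve. Run in triplicate in two or three independent experiments; IC50 was calculated per experiment and averaged.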

[1] = ref Nakata et al., 2007; cited from earlier work
HIV-1^67-75 = experiment: Anti-HIV-1 MTT assay in MT-4 cells; type: cell-based
HIV-1^M184V [2] = details: ref Kawamoto et al., 2008; Maeda et al., 2014; cited from earlier work
[3] = test system: HIV-1 with I142V, T165R, and M184V in RT; details: ref Kawamoto et al., 2008; cited from earlier work
[4] = 10-mg single dose in humans; ref Grobler et al., CROI. Abstr. 98, 2016; cited from earlier work
HIV-1^K65R = experiment: Anti-HIV-1 MTT assay in MT-4 cells; type: cell-based
HIV-1^M184V [5] = experiment: Anti-HIV-1 MTT assay in MT-4 cells; type: cell-based
HIV-1^T215F = experiment: Anti-HIV-1 MTT assay in MT-4 cells; type: cell-based

| Compound | CC50 (in vitro) | S.I. with (CC50/IC50^WT) (MT-4 cells) | also measured |
| --- | --- | --- | --- |
| CC(C)OC(=O)OCOP(=O)(CO[C@H](C)Cn1cnc2c(N)ncnc21)OCOC(=O)OC(C)C [TDF, tenofovir disoproxil fumarate, reference compound] | 39.4 ± 7.3 µM | 190 | IC50 (HIV-1^WT): 204 ± 127 nM |
| Nc1nc(F)nc2c1ncn2[C@H]1C[C@H](O)[C@](CO)(CF)O1 [FMFdA, 4′-fluoromethyl-2-fluoro-2′-deoxyadenosine] | 6.6 ± 0.5 µM | 260 |  |
| N#C[C@]1(CO)O[C@@H](n2cnc3c(=O)[nH]c(N)nc32)C[C@@H]1O [CdG, reference compound] |  |  | Anti-HBV activity (in words) (HBV): sub nano molar; Anti-HIV-1 activity (in words) (HIV-1): sub nano molar |
| C#C[C@]1(CO)O[C@@H](n2ccc(N)nc2=O)C[C@@H]1O [EdC, 4′-ethynyl-2′-deoxycytidine] |  |  | Activity against HIV-1EFdA^R (in words) (HIV-1EFdA^R): favorable activity |
| CC[C@]1(CO)O[C@@H](n2cnc3c(N)nc(N)nc32)C[C@@H]1O [EtAdA, 4′-ethyl-2-amino-2′-deoxyadenosine] | 35.9 ± 3.1 µM | 4,030 |  |
| CNc1nc(N)nc2c1ncn2[C@H]1C[C@H](O)[C@](CO)(CF)O1 [FMAMdA, 4′-fluoromethyl-2-amino-N6-methyl-2′-deoxyadenosine] | > 100 µM | >600 |  |
| C[C@]1(CO)O[C@@H](n2cnc3c(O)nc(N)nc32)C[C@@H]1O [MdG, 4′-methyl-2′-deoxyguanosine] | 4.6 ± 0.6 µM | 25 |  |
| C#C[C@]1(COP(=O)(O)OP(=O)(O)OP(=O)(O)O)O[C@@H](n2cnc3c(N)nc(F)nc32)C[C@@H]1O [EFdA-TP, EFdA-triphosphate] |  |  | Intracellular half-life [1]: ≥ 17 h |
| Nc1ccn([C@H]2C[C@H](O)[C@](CO)(CF)O2)c(=O)n1 [FMdC, 4′-fluoromethyl-2′-deoxycytidine] | 4 µM | 120 |  |
| N#C[C@]1(CO)O[C@@H](n2cnc3c(N)nc(N)nc32)C[C@@H]1O [CAdA, 4′-cyano-2-amino-2′-deoxyadenosine] | 3.5 ± 1.2 µM | 17,500 | Activity against HIV-1EFdA^R (in words) (HIV-1EFdA^R): favorable activity; Anti-HBV activity (in words) (HBV): sub nano molar; Anti-HIV-1 activity (in words) (HIV-1): sub nano molar |
| C#C[C@]1(CO)O[C@@H](n2cnc3c(=O)[nH]c(N)nc32)C[C@@H]1O [EdG, 4′-ethynyl-2′-deoxyguanosine] | 7 µM | 4,350 | Activity against HIV-1EFdA^R (in words) (HIV-1EFdA^R): favorable activity |
| CC[C@]1(CO)O[C@@H](n2cnc3c(O)nc(N)nc32)C[C@@H]1O [EtdG, 4′-ethyl-2′-deoxyguanosine] | 47 ± 3.2 µM | 8,390 |  |
| Nc1nc(N)c2ncn([C@H]3C[C@H](O)[C@](CO)(CF)O3)c2n1 [FMAdA, 4′-fluoromethyl-2-amino-2′-deoxyadenosine] | 22.2 ± 4.1 µM | 7,400 |  |
| Cc1cn([C@H]2C[C@H](N=[N+]=[N-])[C@@H](CO)O2)c(=O)[nH]c1=O [AZT, zidovudine, reference compound] | > 100 µM | > 2,670 | IC50 (HIV-1^WT): 37.4 ± 7.5 nM |
| C[C@]1(CO)O[C@@H](n2cnc3c(N)nc(N)nc32)C[C@@H]1O [MAdA, 4′-methyl-2-amino-2′-deoxyadenosine] | 4 ± 0.3 µM | 15 |  |
| Nc1nc(NC2CC2)c2ncn([C@H]3C=C[C@@H](CO)C3)c2n1 [ABC, abacavir, reference compound] | > 100 µM | >380 | IC50 (HIV-1^WT): 263 ± 7.6 nM; IC50 (HIV-1^67-75; Human immunodeficiency virus 1, MT4, read-out: IC50 against HIV-1^67-75): > 1000 nM |
| C=C[C@]1(CO)O[C@@H](n2cnc3c(N)nc(N)nc32)C[C@@H]1O [VAdA, 4′-vinyl-2-amino-2′-deoxyadenosine] | 20.6 ± 3.2 µM | 4,790 | IC50 (HIV-1EFdA^R): 804 nM; Fold change of IC50 against HIV-1EFdA^R compared with HIV-1^WT (HIV-1EFdA^R): 190 fold |
| C#C[C@]1(CO)O[C@@H](n2cnc3c(N)nc(F)nc32)C[C@@H]1O [EFdA, 4′-ethynyl-2-fluoro-2′-deoxyadenosine] | 19.2 ± 6 µM | 64,000 | IC50 (HIV-1EFdA^R): 42 nM; Fold change of IC50 against HIV-1EFdA^R compared with HIV-1^WT (HIV-1EFdA^R): 52 fold; Activity against HIV-1EFdA^R (in words) (HIV-1EFdA^R): favorable activity; Fold decrease in activity against HIV-1^M184V (previous observation) (HIV-1^M184V [2]): ~ 6 fold; Resistance, fold change compared with HIV-1^WT [3]: 22 fold; Anti-HBV activity (in words) (HBV): minor anti-HBV activity; Time with concentrations exceeding projected efficacious concentrations [4]: at least 7 days |
| Cc1cn(C2CC(O)C(C#N)(CO)O2)c(=O)[nH]c1=O (stereo not shown) [CdT, 4′-cyano-2′-deoxythymidine] |  | > 1,100 | IC50 (HIV-1^WT): 9.1 ± 7.3 nM; Fold change of IC50 against HIV-1^K65R compared with HIV-1^WT (in parentheses) (HIV-1^K65R): 0.2 fold; Fold change of IC50 against HIV-1^67-75 compared with HIV-1^WT (in parentheses) (HIV-1^67-75; MT-4 cells, MTT assay): 0.9 fold; Fold change of IC50 against HIV-1^M184V compared with HIV-1^WT (in parentheses) (HIV-1^M184V [5]): 1.3 fold; IC50 (HIV-1^M184V [5]; read-out: Anti-HIV-1 IC50 against HIV-1^M184V): 11.7 ± 2.4 nM; Fold change of IC50 against HIV-1^T215F compared with HIV-1^WT (in parentheses) (HIV-1^T215F): 0.3 fold; IC50 (HIV-1^T215F; read-out: Anti-HIV-1 IC50 against HIV-1^T215F): 3 nM; CC50 (MT-4 cells; read-out: CC50 in MT-4, MT-4 cells, 7 days of culture): > 10 µM; Activity against HIV-1EFdA^R (in words) (HIV-1EFdA^R): favorable activity |
